The text below walks through data of article PMC7825275 (Cancer chemotherapy and pharmacology, 2019).

Data set [1] deals with patients with advanced solid tumors. The format is in vivo, human. Summed up: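 Standard 3+3 escalation with modified Fibonacci steps. Oral veliparib was given every 12 h on days 1–7 of 21-day cycles, with IV carboplatin/paclitaxel on day 3. For the first 46 patients, cycle 1 was chemotherapy alone and DLT was scored in cycle 2; afterwards all three agents were given in cycle 1, which was the DLT cycle. Growth factors were barred in cycles 1–2. MTD was the highest dose with ≤1/6 DLTs.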

In data set [2] the test system is previously untreated non-small cell lung cancer. Particulars: with carboplatin (AUC=6) plus paclitaxel (200 mg/m^2), Japanese patients; cited from earlier work.
The test system of data set [3] is patients. The settings on record: out of 35 patients enrolled, with oral daily cyclophosphamide; cited from earlier work.

`C[C@]1(c2nc3c(C(N)=O)cccc3[nH]2)CCCN1` [veliparib]: in data set [1] (all dose levels), the “patients with dose-limiting toxicities during DLT observation cycle” value was 8 patients. Moreover, the “DLTs at dose level 7” value in data set [1] (veliparib 80 mg bid) is on record as 1/6. In data set [1] (veliparib 120 mg BID, paclitaxel 200 mg/m^2, carboplatin AUC 6, febrile neutropenia, hyponatremia), the “DLTs at the MAD, patients with DLT of evaluable patients” value was 2 of 7. In addition, the “maximum administered dose (MAD), veliparib dose” value in data set [1] (with paclitaxel 200 mg/m^2 and carboplatin AUC 6 (dose level 8)) was found to be 120 mg BID. In addition, the “MTD, veliparib dose” value in data set [2] is on record as 120 mg. The partial responses entry in data set [3] was “seven”.
